As a reminder, the inhibition is the drop in the measured response relative to a control, in per cent. For orientation: IC50 means the concentration that gives 50% inhibition.

Where only a bound is given, the exact number is not on record here.

Test [1] has as its target T1, cGMP-inhibited 3',5'-cyclic phosphodiesterase 3A (Homo sapiens, UniProt Q14432). The test can be described thus: Inhibition of human recombinant PDE3A assessed as cGMP hydrolysis at 50 uM after 60 mins by fluorescence polarization assay using tetramethylrhodamine-tagged cGMP as substrate. Summed up: (§1)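 Single-point screen at 50 μM in triplicate. Recombinant PDE3A in 10 mM Tris-HCl pH 7.2, 10 mM MgCl2, 0.05% NaN3, 0.1% phosphate-free BSA. Substrate 50 nM FI-cAMP and/or TAMRA-cGMP, hydrolysis read simultaneously by IMAP fluorescence polarization after 60 min at room temperature and termination with binding solution.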
Background: Fluorescence polarisation rises when a labelled molecule tumbles more slowly, as on binding a larger partner.

Test [2] concerns HT-29. The test can be described thus: Growth inhibition of human HT-29 cells at 50 uM after 72 hrs by luminescent assay. The class given is functional. To be noted: HT-29, 72 h, read-out: GI. Summed up: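 HT-29 cells in RPMI 1640 with 5% FBS at 37 °C, 5% CO2, >95% viability required. Plated at 5000 cells/well and left 18–24 h, then given 50 μM compound in triplicate. Viability measured 72 h later by CellTiter-Glo luminescence.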

In test [3] the target is T1, cGMP-inhibited 3',5'-cyclic phosphodiesterase 3A. The test can be described thus: Inhibition of human recombinant PDE3A assessed as cAMP hydrolysis at 50 uM after 60 mins by fluorescence polarization assay using fluorescein-tagged cAMP as substrate. In a few lines:
as §1

For test [4], the system named is HT-29. The test can be described thus: Growth inhibition of human HT-29 cells after 72 hrs by luminescent assay. The test is classed as functional, cell-based. The note with it: HT-29, 72 h. In a few lines:
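HT-29 cells (ATCC) in RPMI 1640 + 5% FBS, 37 °C, 5% CO2; only cultures >95% viable (Trypan blue) used. Seeded 5000 cells/well, 18–24 h before treatment. Live cells read by CellTiter-Glo luminescence (ATP content) 72 h post-treatment.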

For test [5], the target named is T1, cGMP-inhibited 3',5'-cyclic phosphodiesterase 3A. The test can be described thus: Inhibition of human recombinant PDE3A assessed as cGMP hydrolysis after 60 mins by fluorescence polarization assay using tetramethylrhodamine-tagged cGMP as substrate.

T1 sequence (Q14432 whole entry): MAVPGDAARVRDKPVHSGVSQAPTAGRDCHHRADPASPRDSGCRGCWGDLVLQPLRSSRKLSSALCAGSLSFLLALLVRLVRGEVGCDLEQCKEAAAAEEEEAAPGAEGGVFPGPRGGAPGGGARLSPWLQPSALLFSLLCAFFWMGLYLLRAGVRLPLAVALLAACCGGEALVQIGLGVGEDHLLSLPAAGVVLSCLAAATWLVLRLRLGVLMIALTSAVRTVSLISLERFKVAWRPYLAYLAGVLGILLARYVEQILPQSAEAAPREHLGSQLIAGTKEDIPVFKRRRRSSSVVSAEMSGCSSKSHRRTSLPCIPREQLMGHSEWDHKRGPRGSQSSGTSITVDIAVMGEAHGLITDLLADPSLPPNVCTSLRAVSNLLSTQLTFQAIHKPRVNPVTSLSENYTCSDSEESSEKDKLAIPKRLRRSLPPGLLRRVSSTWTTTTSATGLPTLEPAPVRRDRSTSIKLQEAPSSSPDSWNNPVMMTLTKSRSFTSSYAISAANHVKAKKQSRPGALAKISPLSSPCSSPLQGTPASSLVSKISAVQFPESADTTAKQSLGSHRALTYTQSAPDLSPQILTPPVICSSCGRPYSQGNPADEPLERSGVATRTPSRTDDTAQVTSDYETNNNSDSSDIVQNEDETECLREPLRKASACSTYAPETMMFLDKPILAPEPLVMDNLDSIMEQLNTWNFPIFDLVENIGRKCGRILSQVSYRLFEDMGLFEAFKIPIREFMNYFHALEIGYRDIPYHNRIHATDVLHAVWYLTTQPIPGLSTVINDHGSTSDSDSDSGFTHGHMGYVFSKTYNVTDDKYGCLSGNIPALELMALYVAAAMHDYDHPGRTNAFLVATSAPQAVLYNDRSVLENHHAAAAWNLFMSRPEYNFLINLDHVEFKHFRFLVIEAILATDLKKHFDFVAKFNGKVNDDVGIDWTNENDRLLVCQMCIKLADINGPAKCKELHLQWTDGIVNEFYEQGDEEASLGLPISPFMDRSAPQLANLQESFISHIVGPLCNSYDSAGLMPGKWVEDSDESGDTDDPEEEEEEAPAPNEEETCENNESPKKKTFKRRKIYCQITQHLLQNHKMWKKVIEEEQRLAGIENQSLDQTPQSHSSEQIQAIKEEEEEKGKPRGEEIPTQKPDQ

As to `N#Cc1c(-c2cccs2)cc(-c2ccc3c(c2)OCO3)[nH]c1=O`, the inhibition in test [1] was 49.6%; in test [3] it was 32.3%. The inhibition of growth at 50 µM with HT-29 [2] turned out to be 6.14%.

`N#Cc1c(-c2ccsc2)cc(-c2ccc3c(c2)OCO3)[nH]c1=N`: the inhibition in test [1] was determined as 3%; in test [3] it was 18%. Also, the inhibition of growth at 50 µM with HT-29 [2] turned out to be 45%.

Consider `COc1ccccc1-c1cc(-c2ccc3c(c2)OCO3)[nH]c(=O)c1C#N`, for which the inhibition in test [1] and in test [3] was 30% each time. Besides, in the test on HT-29 [2], the inhibition of growth at 50 µM was found to be 0%.

Consider `COc1ccccc1-c1cc(-c2ccc(Br)cc2)[nH]c(=O)c1C#N`, for which the inhibition in test [1] was found to be 15.1%; in test [3] it was 6.12%. In addition, the inhibition of growth at 50 µM in the test with HT-29 [2] was determined as 13.6%.

As to `N#Cc1c(-c2cccs2)cc(-c2ccc(Br)cc2)[nH]c1=O`, the inhibition in test [1] turned out to be 4%; in test [3] it was 3%. In addition, in the test with HT-29 [2], the inhibition of growth at 50 µM is -20%.

`N#Cc1c(-c2cccs2)cc(-c2ccc(Br)cc2)[nH]c1=N`: the inhibition of growth at 50 µM in the test with HT-29 [2] stood at 98.7%. For the same compound, in the test with HT-29 [4], the IC50 stood at 35 µM. Also, the inhibition in test [3] stood at 3.57%.

Consider `CCOc1ccccc1-c1cc(-c2ccc3c(c2)OCO3)[nH]c(=N)c1C#N`, for which the inhibition in test [1] was 26.2%; in test [3], 19%. Also, the inhibition of growth at 50 µM with HT-29 [2] stood at 91.2%. This compound gave a 50% inhibitory concentration (IC50) in the test on HT-29 [4] of 3 µM.

On to `CCOc1ccccc1-c1cc(-c2ccc(Br)cc2)nc(N)c1C#N`, for which the IC50 in test [5] was determined as 27 µM.

As for `CCOc1ccc(-c2cc(-c3ccc(Br)cc3)[nH]c(=O)c2C#N)cc1`, the figures for the inhibition in test [1] and in test [3] were 10.8% and 4.76%, respectively. In the test with HT-29 [2], the inhibition of growth at 50 µM worked out at 10.7%.

With `CCOc1ccc(-c2cc(-c3ccc4c(c3)OCO4)[nH]c(=N)c2C#N)cc1`, the inhibition in test [1] is -8.99%; in test [3] it was 45.9%. Besides, the inhibition of growth at 50 µM in the test on HT-29 [2] amounted to 87.7%. In the test on HT-29 [4], this compound returned an IC50 of 12 µM.

`COc1ccccc1-c1cc(-c2ccc3c(c2)OCO3)[nH]c(=N)c1C#N`: the inhibition in test [1] was 35%; in test [3] it was 45%. The inhibition of growth at 50 µM in the test with HT-29 [2] was determined as 95%. The half-inhibitory concentration (IC50) in the test with HT-29 [4] came to 4.17 µM.

With `N#Cc1c(-c2cccs2)cc(-c2ccc3c(c2)OCO3)[nH]c1=N`, the inhibition in test [1] is 10%; in test [3], 5%. For the same compound, the inhibition of growth at 50 µM in the test with HT-29 [2] is -20%.

`COc1ccccc1-c1cc(-c2ccc(Br)cc2)[nH]c(=N)c1C#N`: the inhibition of growth at 50 µM in the test with HT-29 [2] came to 75%. In the test with HT-29 [4], the 50% inhibitory concentration (IC50) was 50 µM. The inhibition in test [3] came to 16.3%.

In the case of `CCOc1ccccc1-c1cc(-c2ccc3c(c2)OCO3)[nH]c(=O)c1C#N`, the inhibition is 14.4% in test [1] and 7.65% in test [3]. Moreover, the inhibition of growth at 50 µM with HT-29 [2] stood at 8.28%.

Take `N#Cc1c(-c2ccsc2)cc(-c2ccc(Br)cc2)[nH]c1=O`: the values for the inhibition in test [1] and in test [3] were -5% and 2%, respectively. In the test on HT-29 [2], the inhibition of growth at 50 µM is -25%.

In the case of `CCOc1ccccc1-c1cc(-c2ccc(Br)cc2)[nH]c(=N)c1C#N`, the inhibition was 126% in test [1] and 37.9% in test [3]. For the same compound, the inhibition of growth at 50 µM with HT-29 [2] is 99.8%. The 50% inhibitory concentration (IC50) in the test with HT-29 [4] worked out at 13 µM.

Take `Cc1[nH]c(=O)c(C#N)cc1-c1ccncc1` [MILRINONE]: the inhibition in test [1] is 35%; in test [3], 77%. The inhibition of growth at 50 µM in the test on HT-29 [2] worked out at 0%. For the same compound, the 50% inhibitory concentration (IC50) with HT-29 [4] is > 50 µM.

In the case of `CCOc1ccc(-c2cc(-c3ccc4c(c3)OCO4)[nH]c(=O)c2C#N)cc1`, the figures for the inhibition in test [1] and in test [3] were 22.3% and 10.5%, respectively. Besides, the inhibition of growth at 50 µM with HT-29 [2] was determined as 3.84%.

Regarding `CCOc1ccc(-c2cc(-c3ccc(Br)cc3)[nH]c(=N)c2C#N)cc1`, the inhibition in test [1] was found to be 50%; in test [3], 30%. For the same compound, in the test on HT-29 [2], the inhibition of growth at 50 µM came to 75%. This compound had a half-inhibitory concentration (IC50) in the test on HT-29 [4] of 14.2 µM.

In the case of `CCOc1ccccc1-c1cc(-c2ccc(Br)cc2)[nH]c(=O)c1C#N`, the inhibition in test [1] amounted to 35.2%; in test [3], 13.1%. Besides, in the test on HT-29 [2], the inhibition of growth at 50 µM came out at 2.81%.

Regarding `N#Cc1c(-c2ccsc2)cc(-c2ccc3c(c2)OCO3)[nH]c1=O`, the inhibition in test [1] worked out at 20%; in test [3] it was 8%. In addition, the inhibition of growth at 50 µM with HT-29 [2] was -25%.

With `N#Cc1c(-c2ccsc2)cc(-c2ccc(Br)cc2)[nH]c1=N`, the inhibition in test [1] amounted to 42%; in test [3], 1.5%. The inhibition of growth at 50 µM in the test on HT-29 [2] was -5%.

The values are drawn from ChEMBL document CHEMBL1155296, “Design, synthesis and biological evaluation of novel pyridine derivatives as anticancer agents and phosphodiesterase 3 inhibitors” (Bioorg Med Chem, 2009).
